KCNQ1 pot: potentiators or activators of human KCNQ1 potassium channel; P51787; CHO-K1 KCNQ1, thallium flux FluxOR fluorescence; active compounds read high; B-score at 10 µM; 0.35% of 310,000 active;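 active = fluorescence ratio B-score, a plate-corrected score, at least three library SD, with initial intensity B-score within 5 SD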
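Assay system: CHO-K1 cells stably expressing KCNQ1. Medium: assay buffer for compound exposure, DMSO matched across wells. Timing: 37 °C overnight plating, 90-min dark dye load, 20-min compound pretreatment. Signal: kinetic FluxOR fluorescence, 10 s baseline plus 110 s post-stimulus.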
KCNK9 inh: inhibitors of human KCNK9 two-pore domain potassium channel. AID 488922. 1.2% of 310,000 active. B-score at 10 µM. HEK293 KCNK9, FluxOR thallium flux fluorescence; active compounds read low;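 active = ratio B-score over 3 SD below the library mean, with starting fluorescence within 5 SD of its mean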;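 also: negative B-score means less thallium flux so channel inhibition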
hERG rescue: compounds protecting human hERG from proarrhythmic drug block; activation (rescue from dofetilide block), less the hit threshold, % at 10 µM; 0.51% of 310,000 active; CHO-hERG, FluxOR thallium flux, dofetilide IC70 present; AID 1511;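 active = activation above the mean of controls blocked by dofetilide plus 5 SD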;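 also: thallium influx through hERG after potassium depolarization seen as dye fluorescence rise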
Target sequence (Q12809 whole entry, looked up): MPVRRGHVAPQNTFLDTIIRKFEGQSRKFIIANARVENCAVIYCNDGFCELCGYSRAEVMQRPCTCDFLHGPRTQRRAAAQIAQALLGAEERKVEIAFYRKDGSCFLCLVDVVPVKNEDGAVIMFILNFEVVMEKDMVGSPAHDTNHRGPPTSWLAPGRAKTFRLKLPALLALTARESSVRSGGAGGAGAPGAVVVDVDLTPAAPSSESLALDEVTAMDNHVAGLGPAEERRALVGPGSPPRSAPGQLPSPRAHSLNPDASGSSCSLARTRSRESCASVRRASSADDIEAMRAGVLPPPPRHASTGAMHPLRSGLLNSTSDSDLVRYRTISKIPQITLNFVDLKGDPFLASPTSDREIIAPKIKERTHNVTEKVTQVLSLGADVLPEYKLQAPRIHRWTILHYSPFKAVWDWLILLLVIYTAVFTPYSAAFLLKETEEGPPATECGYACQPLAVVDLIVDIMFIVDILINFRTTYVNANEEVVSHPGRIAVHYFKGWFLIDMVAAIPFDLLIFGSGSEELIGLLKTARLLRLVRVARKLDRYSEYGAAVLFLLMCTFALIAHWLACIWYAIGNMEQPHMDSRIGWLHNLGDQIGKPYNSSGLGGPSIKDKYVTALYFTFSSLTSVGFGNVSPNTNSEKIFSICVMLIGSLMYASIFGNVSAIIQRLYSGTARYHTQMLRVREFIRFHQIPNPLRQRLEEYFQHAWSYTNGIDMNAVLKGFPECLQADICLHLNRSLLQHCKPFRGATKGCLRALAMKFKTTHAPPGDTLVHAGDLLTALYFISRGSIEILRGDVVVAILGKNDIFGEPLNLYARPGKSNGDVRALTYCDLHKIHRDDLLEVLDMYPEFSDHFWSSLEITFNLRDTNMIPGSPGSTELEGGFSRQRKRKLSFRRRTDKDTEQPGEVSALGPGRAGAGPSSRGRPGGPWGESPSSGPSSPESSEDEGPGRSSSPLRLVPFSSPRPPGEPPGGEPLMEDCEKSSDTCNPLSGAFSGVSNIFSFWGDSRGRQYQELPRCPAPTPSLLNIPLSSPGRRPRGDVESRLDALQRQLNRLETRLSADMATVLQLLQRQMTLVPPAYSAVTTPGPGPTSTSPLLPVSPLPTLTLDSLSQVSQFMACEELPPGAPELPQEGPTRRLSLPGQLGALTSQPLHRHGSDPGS
KCNQ1 block: human KCNQ1 channel inhibition; 1.3% of 310,000 active; AID 2642; B-score at 10 µM; CHO-K1 KCNQ1, FluxOR thallium flux fluorescence; active compounds read high;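 active = compounds whose thallium flux B-score, printed positive for inhibition, exceeds three library SD while starting fluorescence stays within three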;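 also: channel opened by potassium depolarization with thallium stimulus after 20 min compound exposure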
KCNK3 inh: human KCNK3 channel inhibition, primary screen; AID 602410; CHO-KCNK3 thallium flux, FluxOR fluorescence; active compounds read low; B-score at 10 µM; 0.84% of 340,000 active;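 active = B-score under library mean minus 4 SD, starting fluorescence ratio at most library mean plus 5 SD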;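 also: more negative B-score means stronger inhibition of thallium flux through KCNK3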
KCNK9 block conf: human KCNK9 inhibitor confirmation; HEK293 KCNK9 cells, FluxOR thallium flux fluorescence; shares compounds with KCNK9 inh; inhibition, % at 10 µM; 43% of 4,900 active;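 active = thallium signal inhibited by more than 5 SD of the compound-free buffer control wells, on both duplicate plates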;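 also: 0% = assay buffer control wells without compound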
Kir2-1 spec: mouse Kir2.1 off-target activity of KCNK9 modulators; shares compounds with KCNK9 inh; Kir2.1 cells, FluxOR thallium flux fluorescence; inhibition, % at 10 µM; 4% of 4,900 active;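 active = thallium signal drop more than 5 SD beyond the mean of the no-compound control wells, seen in both duplicate plates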;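 also: signal is fluorescence rise after thallium addition divided by baseline fluorescence; plate controls were assay buffer only for no effect and full block by chlorpromazine control for full effect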
HEK293 Tl ctr: second check of KCNK9 modulator effects in non-induced HEK293 cells; shares compounds with KCNK9 inh; FluxOR thallium flux; inhibition, % at 10 µM; 40% of 4,900 active; AID 492997;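 active = thallium signal drop beyond 5 SD of the untreated control mean, on both duplicate plates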;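 also: plate controls were buffer only IC0 wells for no effect and SID17386958 at its maximal inhibitory level for full effect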
* hit, by the source's call; i = inactive; . = no result given. An excerpt weighted towards active compounds, which were near 3.1% of everything screened.

SMILES	KCNQ1 pot	KCNK9 inh	hERG rescue	KCNQ1 block	KCNK3 inh	KCNK9 block conf	Kir2-1 spec	HEK293 Tl ctr
Cc1ccc(NC(=O)c2nc[nH]c2C(=O)N(C)Cc2ccccc2)cc1	.	.	.	.	i	.	.	.
COc1ccccc1N1CCN(C(=O)c2cccc(S(=O)(=O)N3c4ccccc4CC3C)c2)CC1 (stereo unspecified)	.	.	.	.	i	.	.	.
Cc1ccc(CNCCCSc2ncccn2)cc1	i	i	-12	i	i	.	.	.
COc1cccc(CN(C)Cc2nc(Cc3ccccc3Cl)no2)c1	i	i	-6	i	i	i	i	i
N#C/C(N=Nc1ccccc1O)=N\Nc1ccccc1O	i	-8.7*	-37	6*	i	30%*	30%*	i
O=C(Nc1ccncc1)C1CCN(S(=O)(=O)c2ccc(Cl)c(C(F)(F)F)c2)CC1	.	.	.	.	i	.	.	.
CCOC(=O)C(NC(=O)c1ccccc1Cl)(Nc1ccc(C)c(C)c1)C(F)(F)F (stereo unspecified)	i	i	-10	i	i	.	.	.
O=C(NCCSCc1ccccc1)c1ccccc1	i	i	-7	i	i	.	.	.
Cc1ccc(CSc2nc3ccsc3c(=O)n2Cc2ccccn2)cc1	i	-14*	-8	i	i	79%*	i	44%*
O=C1CSC(c2ccc3c(c2)OCO3)N1c1ccc(Oc2ccccc2)cc1 (stereo unspecified)	i	-14*	-10	i	i	50%*	i	i
Cc1ccc(C)c(-c2csc(NC(=O)C3=COCCO3)n2)c1	i	-8.3*	-23	i	i	i	i	38%*
Fc1ccc(-c2nc3cnccn3c2NC2CCCC2)cc1	i	i	-15	i	i	.	.	.
Cc1cc(C)c2nc(N3C(=O)C(O)=C(C(=O)c4ccco4)C3c3cccc(O)c3)sc2c1 (stereo unspecified)	.	.	.	.	i	.	.	.
N/C(=N\OC(=O)c1cccc2ccccc12)c1ccc(Br)cc1	i	-8.3*	-4	i	i	35%*	i	28%*
COc1ccccc1CNC(=O)CN1C(=O)NC2(CCCc3ccccc32)C1=O (stereo unspecified)	.	.	.	.	i	.	.	.
Cc1ccc(CCC(=O)Nc2ccc(N(C)C)cc2)o1	i	i	2	i	i	.	.	.
O=C(CNS(=O)(=O)c1ccccc1)OCC(=O)c1ccccc1Cl	i	i	-14	i	i	.	.	.
COc1ccccc1N1CCN(Cc2cc3c(cc2Br)OCCO3)CC1	i	i	-8	i	i	i	i	i
COC(=O)c1cc(=O)n(CCc2ccccc2F)c(=Nc2ccc(F)c(Cl)c2)s1	i	-14*	-3	i	i	44%*	i	36%*
Cc1ccc(C(=O)Oc2ccc3ccc(=O)oc3c2)cc1	i	i	-4	i	i	.	.	.
CCC(C)C(=O)Nc1nc(C)c(-c2csc(Nc3ccccc3OC)n2)s1 (stereo unspecified)	i	-9.2*	-14	i	i	58%*	i	28%*
CCOC(=O)C1=C(CSc2nc(-c3ccccc3)ccc2C#N)OC(N)=C(C#N)C1c1cccnc1 (stereo unspecified)	i	-18*	-11	i	-17*	68%*	i	40%*
C/C(CC(=O)Nc1ccc([N+](=O)[O-])cc1)=N/NC(=O)C1C2CCCCC21 (stereo unspecified)	i	i	-15	i	i	.	.	.

Screening data as filed in PubChem BioAssay.
